# Experimental data: the M2OR odorant receptor database
# Biological target: T1, OR1A1 (Homo sapiens) (UniProt Q9P1Q5)
# T1 sequence (whole entry): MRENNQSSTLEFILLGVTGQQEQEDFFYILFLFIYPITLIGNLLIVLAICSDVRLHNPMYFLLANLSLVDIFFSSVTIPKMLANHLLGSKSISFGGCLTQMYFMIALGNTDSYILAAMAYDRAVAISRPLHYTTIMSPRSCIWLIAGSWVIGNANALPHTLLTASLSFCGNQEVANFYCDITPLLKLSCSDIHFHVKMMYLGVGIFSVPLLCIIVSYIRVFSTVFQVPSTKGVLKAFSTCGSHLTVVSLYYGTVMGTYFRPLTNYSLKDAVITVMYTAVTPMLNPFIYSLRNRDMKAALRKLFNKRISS
# Conditions: stereoisomer not certain
# Summary of the method: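 Each entry records the cell line, G-protein, co-transfected protein and tags used. Methods varied with the source, often transient luciferase assays in mammalian cell lines. A receptor–molecule pair is called responsive (active) if the original authors judged its signal statistically different from baseline and non-responsive (inactive) otherwise.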
row,SMILES,odorant receptor agonist call
1,CC(C)CO,inactive
2,CCCC(=O)OC,inactive
3,C=CC(=O)CC,inactive
4,CCCSSCCC,inactive
5,CCC(C)CO (configuration not stated),inactive
6,CCCCCC1CCCC(=O)O1 (configuration not stated),inactive
7,CCCCCC1=C(C)CCC1=O,active
8,CCCCCCCCS,active
9,CC(CC=O)CCCC(C)(C)O (configuration not stated),active
10,COC1=C(C)OC(C)C1=O (configuration not stated),inactive
11,C=Cc1ccc(O)cc1,inactive
12,CCCCC=CC=O,inactive
13,CCc1ccc(O)c(OC)c1,inactive
14,CCOC(=O)CCSC,inactive
15,CC1=CCC(C(C)C)C=C1 (configuration not stated),inactive
16,O=C1CCOc2ccccc21,active
17,CSSSC,inactive
18,CCCCCCC(C)=O,active
19,CSSc1ccoc1C,inactive

row,SMILES,odorant receptor agonist call
1,CCOC(=O)C1CCCCC1,active
2,CC(C)=CCCC(C)CCO (configuration not stated),active
3,CCC(C)C=O (configuration not stated),inactive
4,CCOC(=O)C(C)CC (configuration not stated),inactive
5,CCCCCCCCC=CC=O,inactive
6,OCC=Cc1ccccc1,inactive
7,CCCC=CC=O,inactive
8,Cc1c[nH]c2ccccc12,inactive
9,CCCCC(=O)CC(C)=O,active
10,CSCCCO,inactive
11,Cc1nccnc1C,inactive
12,CC(C)c1ccc(C=O)cc1,inactive
13,CCCCCC(=O)CC,active
14,CCCCCCCCCC(=O)OCC,inactive
15,CCCCCC=CCCC=O,active
16,O=C([O-])CCC(=O)[O-].[H+].[H+],inactive
17,CC=CC(=O)C1=C(C)CCCC1(C)C,inactive
18,CCCCCCCC1CCCC(=O)O1 (configuration not stated),inactive
